# Calls of active or inactive are those of the source. The rule behind the calls is not given here.
# Key:
# [1] = Binding affinity to Vibrio cholerae cholera toxin assessed as inhibition of cholera toxin binding to ganglioside GM1 receptor treated 15 mins before receptor addition by ELISA
# Escherichia coli = experiment: Binding affinity to enterotoxigenic Escherichia coli 12566 heat-labile enterotoxin assessed as inhibition of heat-labile enterotoxin binding to ganglioside GM1 receptor
# How it was run: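 A clarified sonicated PBS lysate of E. coli 12566 containing LT (90 μl) was incubated with or without ligand in 100 μl for 15 min at room temperature. Samples were serially diluted onto immobilized GM1 and detected by ELISA with polyclonal rabbit anti-CT serum as primary antibody.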
# [2] = Binding affinity to Vibrio cholerae cholera toxin assessed as quenching of intrinsic fluorescence by two-state binding model assay
# Vibrio cholerae [3] = experiment: Blockade of anti-CT antibody binding site of Vibrio cholerae cholera toxin preincubated for 15 mins before addition of anti-CT immunoglobulin G by immunoprecipitation-based SDS-PAGE
# Oryctolagus cuniculus [4] = organism: Oryctolagus cuniculus; experiment: Inhibition of intestinal fluid accumulation in rabbit ligated ileal loop model injected in presence of cholera toxin after 16 hrs; assay type: functional; conditions: Ileum
# Oryctolagus cuniculus [5] = organism: Oryctolagus cuniculus; experiment: Inhibition of intestinal fluid accumulation in rabbit ligated ileal loop model at 3.3 mM injected in presence of cholera toxin after 16 hrs; assay type: functional; conditions: Ileum
# Vibrio cholerae [6] = experiment: Binding affinity to Vibrio cholerae cholera toxin assessed as inhibition of cholera toxin binding to ganglioside GM1 receptor relative to ganglioside GM1 receptor antagonist […]
# Vibrio cholerae [7] = experiment: Binding affinity to Vibrio cholerae cholera toxin assessed as decrease in fluorescence intensity by fluorescence emission spectroscopy
# Oryctolagus cuniculus [8] = organism: Oryctolagus cuniculus; experiment: Inhibition of intestinal fluid accumulation in rabbit ligated ileal loop model at 21 mM injected in presence of heat labile enterotoxin after 16 hrs; assay type: functional; conditions: Ileum
# How it was run: (§1)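 Rabbits were starved overnight with free access to water, then anesthetized. The ileum was tied into consecutive 7-cm loops proximal to the mesoappendix. LT-containing cell lysate (750 μl) was injected alone or with sodium linolate. After 16 h the fluid in each loop was collected and expressed as ml per cm loop length. Results are means ± SD of three independent experiments.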
# Vibrio cholerae [9] = experiment: Binding affinity to Vibrio cholerae cholera toxin assessed as apparent isoelectric point at 100 mM by isoelectric focusing analysis (isoelectric point Rvb=6.8)
# [10] = Inhibition of intestinal fluid accumulation in rabbit ligated ileal loop model assessed as fluid level at 1.65 mM injected in presence of cholera toxin after 16 hrs (RVb=1.6 +/- 0.2 ml/cm); assay type: functional, Oryctolagus cuniculus, Ileum
# [11] = Inhibition of intestinal fluid accumulation in rabbit ligated ileal loop model assessed as fluid level at 10.5 mM injected in presence of heat labile enterotoxin after 16 hrs (RVb=5.5 +/- 1 ml); assay type: functional, Oryctolagus cuniculus, Ileum; how it was run: as §1
SMILES,IC50 [1] [µM],inhibition (Escherichia coli),Kd [2] [µM],other results
CCCCCCCC/C=C\CCCCCCCC(=O)O [OLEIC ACID],410,Active,160,–
CCCCC/C=C\C/C=C\CCCCCCCC(=O)O,–,Active,–,Activity (Vibrio cholerae [3]): inactive; Activity (Oryctolagus cuniculus [4]): Dose-dependent effect; inhibition (Oryctolagus cuniculus [5]): Active; Ratio (Vibrio cholerae [6]): 200; Activity (Vibrio cholerae [7]): Active; Activity (Oryctolagus cuniculus [8]): Active; Activity (Vibrio cholerae [9]): Active
CCCCC/C=C\C/C=C\C/C=C\C/C=C\CCCC(=O)O [ARACHIDONIC ACID],380,Active,180,–
CCCCCCCCCCCCCCCCCC(=O)O [STEARIC ACID],5270,–,–,–
CCCCCCCCCCCCCCCC(=O)O [PALMITIC ACID],5800,–,–,–
CCCCC/C=C\C/C=C\CCCCCCCC(=O)O [LINOLEIC ACID],410,–,–,–
CCCCC/C=C\C/C=C\CCCCCCCC(=O)[O-].[Na+] [SODIUM LINOLATE],–,–,130,Activity [10]: 0.76 mL/cm; Activity [11]: 1 mL
